Tests used:
[1] = Inhibition of mitochondrial complex 1 in Homo sapiens (human) T47D cells by Clark's electrode method; assay type: cell-based
[2] = system: Triticum aestivum; assay: Post-emergent herbicidal activity against Triticum vulgare var. Salamanca (wheat) assessed as dry biomass at 60 uM after 14 days relative to control; assay type: functional
Method in brief: (§1)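 Plants were grown 18 days in a greenhouse, then sprayed with compound dissolved in MeOH with Tween 20 and maize oil. Controls were sprayed with distilled water containing the same MeOH, Tween 20 and maize oil. Dry biomass of all leaves was weighed 14 days after spraying, and differences from control were judged by Student's t-test (p < 0.05).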

[3] = system: Triticum aestivum; assay: Post-emergent herbicidal activity against Triticum vulgare var. Salamanca (wheat) assessed as dry biomass at 40 uM after 14 days relative to control; assay type: functional; method in brief: as §1
[4] = system: Trifolium alexandrinum; assay: Post-emergent herbicidal activity against Trifolium alexandrinum assessed as dry biomass at 20 uM after 14 days relative to control; assay type: functional; method in brief: as §1
[5] = system: Trifolium alexandrinum; assay: Post-emergent herbicidal activity against Trifolium alexandrinum assessed as dry biomass at 40 uM after 14 days relative to control; assay type: functional; method in brief: as §1
[6] = system: Lolium multiflorum; assay: Post-emergent herbicidal activity against Lolium multiflorum (Italian ryegrass) assessed as dry biomass at 40 uM after 14 days relative to control; assay type: functional; method in brief: as §1
[7] = system: Triticum aestivum; assay: Post-emergent herbicidal activity against Triticum vulgare var. Salamanca (wheat) assessed as dry biomass at 20 uM after 14 days relative to control; assay type: functional; method in brief: as §1
[8] = system: Lolium multiflorum; assay: Post-emergent herbicidal activity against Lolium multiflorum (Italian ryegrass) assessed as dry biomass at 60 uM after 14 days relative to control; assay type: functional; method in brief: as §1
[9] = system: Physalis ixocarpa; assay: Post-emergent herbicidal activity against Physalis ixocarpa assessed as dry biomass at 60 uM after 14 days relative to control; assay type: functional; method in brief: as §1
[10] = system: Trifolium alexandrinum; assay: Post-emergent herbicidal activity against Trifolium alexandrinum assessed as dry biomass at 60 uM after 14 days relative to control; assay type: functional; method in brief: as §1
[11] = system: Physalis ixocarpa; assay: Post-emergent herbicidal activity against Physalis ixocarpa assessed as dry biomass at 20 uM after 14 days relative to control; assay type: functional; method in brief: as §1
[12] = system: Physalis ixocarpa; assay: Post-emergent herbicidal activity against Physalis ixocarpa assessed as dry biomass at 40 uM after 14 days relative to control; assay type: functional; method in brief: as §1
[13] = system: Lolium multiflorum; assay: Post-emergent herbicidal activity against Lolium multiflorum (Italian ryegrass) assessed as dry biomass at 20 uM after 14 days relative to control; assay type: functional; method in brief: as §1
[14] = system: Triticum aestivum; assay: Herbicidal activity against Triticum vulgare var. Salamanca (wheat) assessed as inhibition of seed respiration after 72 hr by Clark's electrode method; assay type: functional, organism-based
Method in brief: (§2)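 Seeds were imbibed in 10 mL water in Petri dishes with compound at 10–50 μM, as in the germination set-up. O2 uptake was measured after 5, 24, 48 and 72 h with an oxygen electrode, where O2-reduction current was converted to voltage. Consumption rate was calculated, with replicates as mean ± S.E. IC50 came from probit analysis.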

[15] = system: Lolium multiflorum; assay: Herbicidal activity against Lolium multiflorum (Italian ryegrass) assessed as inhibition of seed respiration after 72 hr by Clark's electrode method; assay type: functional, organism-based; method in brief: as §2
[16] = system: Physalis ixocarpa; assay: Herbicidal activity against Physalis ixocarpa assessed as inhibition of seed respiration after 72 hr by Clark's electrode method; assay type: functional, organism-based; method in brief: as §2
[17] = system: Triticum aestivum; assay: Herbicidal activity against Triticum vulgare var. Salamanca (wheat) assessed as inhibition of root elongation after 4 days; conditions: 96 h
[18] = system: Trifolium alexandrinum; assay: Herbicidal activity against Trifolium alexandrinum assessed as inhibition of seed germination after 5 days; conditions: 120 h
[19] = system: Physalis ixocarpa; assay: Herbicidal activity against Physalis ixocarpa assessed as inhibition of root elongation after 5 days; conditions: 120 h
[20] = system: Spinacia oleracea; assay: Inhibition of hill reaction in Spinacia oleracea (spinach) chloroplast; assay type: functional
[21] = system: Trifolium alexandrinum; assay: Herbicidal activity against Trifolium alexandrinum assessed as inhibition of seed respiration after 72 hr by Clark's electrode method; assay type: functional, organism-based; method in brief: as §2
[22] = system: Trifolium alexandrinum; assay: Herbicidal activity against Trifolium alexandrinum assessed as inhibition of seed respiration at 10 to 50 uM by Clark's electrode method; assay type: functional, organism-based; conditions: TDE = time-dependent effect
Method in brief: (§3)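 Seeds imbibed in 10 mL water on filter paper in Petri dishes, with compound at 10–50 μM (dissolved in MeOH, final MeOH under 1%); controls received the same water and MeOH. O2 uptake was measured polarographically after 5, 24, 48 and 72 h of imbibition, and consumption rate was calculated. IC50 at 72 h was derived by probit/linear regression. Replicate experiments, means ± S.E.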

[23] = system: Spinacia oleracea; assay: Inhibition of light reaction of photosynthesis in Spinacia oleracea (spinach) chloroplast; assay type: functional
[24] = system: Trifolium alexandrinum; assay: Herbicidal activity against Trifolium alexandrinum assessed as inhibition of seed respiration after 5 to 72 hr by Clark's electrode method; assay type: functional, organism-based; method in brief: as §3
[25] = system: Physalis ixocarpa; assay: Herbicidal activity against Physalis ixocarpa assessed as inhibition of seed germination at 50 uM after 5 days; assay type: functional; conditions: 120 h
Method in brief: (§4)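 Seeds were placed on filter paper in Petri dishes (20 seeds for T. vulgare) and wetted with deionized water or test solution. Compound was given in MeOH at under 1%, and controls held matching MeOH. Three replicate experiments were run. Germination was scored as 1 mm root extrusion, and root and shoot length were measured on all germinated seeds. Student's t-test was used, and IC50 values came from probit analysis.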

[26] = system: Physalis ixocarpa; assay: Herbicidal activity against Physalis ixocarpa assessed as inhibition of seed germination after 5 days; conditions: 120 h
[27] = system: Lolium multiflorum; assay: Herbicidal activity against Lolium multiflorum (Italian ryegrass) assessed as inhibition of seed respiration at 10 to 50 uM by Clark's electrode method; assay type: functional, organism-based; conditions: TDE = time-dependent effect; method in brief: as §3
[28] = system: Trifolium alexandrinum; assay: Herbicidal activity against Trifolium alexandrinum assessed as inhibition of root elongation after 5 days; conditions: 120 h
[29] = system: Trifolium alexandrinum; assay: Herbicidal activity against Trifolium alexandrinum assessed as inhibition of shoot elongation after 5 days; conditions: 120 h
[30] = system: Triticum aestivum; assay: Herbicidal activity against Triticum vulgare var. Salamanca (wheat) assessed as inhibition of seed respiration after 5 to 72 hr by Clark's electrode method; assay type: functional, organism-based; method in brief: as §3
[31] = system: Triticum aestivum; assay: Herbicidal activity against Triticum vulgare var. Salamanca (wheat) assessed as inhibition of seed germination after 4 days; conditions: 96 h
[32] = system: Triticum aestivum; assay: Herbicidal activity against Triticum vulgare var. Salamanca (wheat) assessed as inhibition of shoot elongation after 4 days; conditions: 96 h
[33] = system: Physalis ixocarpa; assay: Herbicidal activity against Physalis ixocarpa assessed as inhibition of seed respiration at 10 to 50 uM by Clark's electrode method; assay type: functional, organism-based; conditions: TDE = time-dependent effect; method in brief: as §3
[34] = system: Lolium multiflorum; assay: Herbicidal activity against Lolium multiflorum (Italian ryegrass) assessed as inhibition of seed respiration after 5 to 72 hr by Clark's electrode method; assay type: functional, organism-based; method in brief: as §3
[35] = system: Triticum aestivum; assay: Herbicidal activity against Triticum vulgare var. Salamanca (wheat) assessed as inhibition of seed respiration at 10 to 50 uM by Clark's electrode method; assay type: functional, organism-based; conditions: TDE = time-dependent effect; method in brief: as §3
[36] = system: Lolium multiflorum; assay: Herbicidal activity against Lolium multiflorum (Italian ryegrass) assessed as inhibition of seed germination at 50 uM after 5 days; assay type: functional; conditions: 120 h; method in brief: as §4
[37] = system: Lolium multiflorum; assay: Herbicidal activity against Lolium multiflorum (Italian ryegrass) assessed as inhibition of shoot elongation after 5 days; conditions: 120 h
[38] = system: Physalis ixocarpa; assay: Herbicidal activity against Physalis ixocarpa assessed as inhibition of seed respiration after 5 to 72 hr by Clark's electrode method; assay type: functional, organism-based; method in brief: as §3
[39] = system: Lolium multiflorum; assay: Herbicidal activity against Lolium multiflorum (Italian ryegrass) assessed as inhibition of root elongation after 5 days; conditions: 120 h
[40] = system: Lolium multiflorum; assay: Herbicidal activity against Lolium multiflorum (Italian ryegrass) assessed as inhibition of seed germination after 5 days; conditions: 120 h
[41] = system: Physalis ixocarpa; assay: Herbicidal activity against Physalis ixocarpa assessed as inhibition of shoot elongation after 5 days; conditions: 120 h

CC(C)(O)[C@H]1CC[C@](C)([C@@H](O)CC[C@](C)(O)[C@H]2CC[C@H]3O[C@@H]([C@]4(C)CC[C@@H](Br)C(C)(C)O4)CC[C@]3(C)O2)O1 [THYRSIFEROL]
IC50 [1]: 3 µM

C[n+]1ccc(-c2cc[n+](C)cc2)cc1.[Cl-].[Cl-] [PARAQUAT DICHLORIDE]
Activity [2]: 67%
Activity [3]: 67%
Activity [4]: 67%
Activity [5]: 59%
Activity [6]: 54%
Activity [7]: 83%
Activity [8]: 32%
Activity [9]: 84%
Activity [10]: 57%
Activity [11]: 96%
Activity [12]: 100%
Activity [13]: 97%

CCCCC[C@H]1CCCCCCCCCC(=O)O[C@H]2[C@H](O)[C@@H](CO)O[C@@H](O[C@H]3[C@H](O1)O[C@H](C)[C@H](O)[C@@H]3O)[C@@H]2O[C@@H]1O[C@@H](C)[C@H](OC(=O)[C@@H](C)CC)[C@@H](O[C@@H]2O[C@@H](C)[C@H](O)[C@@H](O)[C@H]2O)[C@H]1OC(=O)[C@@H](C)CC [TRICOLORIN A]
IC50 [14]: 25.7 µM
Activity [2]: 67%
IC50 [15]: 8 µM
IC50 [16]: 11.7 µM
IC50 [17]: 24.1 µM
IC50 [18]: 16 µM
IC50 [19]: 13.8 µM
Activity [3]: 78%
Activity [4]: 87%
IC50 [20]: 5 µM
IC50 [21]: 22.6 µM
Activity [5]: 83%
inhibition [22]: tde
UC50 [23]: 0.33 µM
inhibition [24]: Dose-dependent effect
inhibition at 50 µM [25]: 100%
IC50 [26]: 13.8 µM
Activity [6]: 53%
Activity [7]: 82%
inhibition [27]: tde
IC50 [28]: 18 µM
IC50 [29]: 12.7 µM
inhibition [30]: Dose-dependent effect
Activity [8]: 38%
IC50 [31]: 25.7 µM
IC50 [32]: 8.5 µM
Activity [9]: 78%
inhibition [33]: tde
inhibition [34]: Dose-dependent effect
Activity [10]: 63%
inhibition [35]: tde
inhibition at 50 µM [36]: 100%
Activity [11]: 104%
IC50 [37]: 12.3 µM
Activity [12]: 84%
inhibition [38]: Dose-dependent effect
IC50 [39]: 15.3 µM
IC50 [40]: 16.1 µM
IC50 [41]: 12.7 µM
Activity [13]: 91%
